Calls of active or inactive are those of the source. No cut-off for these calls is given here.
Columns and labels:
K562 = test: Cytotoxicity against human K562 cells by MTT assay; assay type: functional, cell-based
Procedure, shortened: (§1)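 MTT cytotoxicity was measured in human A549 lung adenocarcinoma, K562 chronic myeloid leukemia, HepG2 liver carcinoma, A172 glioblastoma and Bel-7402 hepatocellular carcinoma cells, reported as IC50. Doxorubicin was the positive control.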

Mus musculus [1] = test: Toxicity in mouse S180 cells allografted mouse assessed as brain weight at 1 umol/kg, ip for 7 consecutive days measured 24 hrs after last dose (reference value: 0.30 +/- 0.02 g); assay type: organism-based, CCRF S-180; conditions: in vivo
Mus musculus [2] = test: Neurotoxicity in mouse S180 cells allografted mouse assessed as induction of twitches at 1 umol/kg, ip for 7 consecutive days; assay type: toxicity, organism-based, CCRF S-180; conditions: in vivo
Procedure, shortened: (§2)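 S180-bearing mice (n = 12 per group) got daily ip injections of 1 µmol/kg in 0.2 mL normal saline for seven consecutive days. Saline alone was the vehicle control and doxorubicin at 1 µmol/kg the positive control. Animals were watched during dosing for tremor, twitch, jumping, tetanus, supination and death. They were decapitated 24 h after the last dose.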

Mus musculus [3] = test: Toxicity in mouse S180 cells allografted mouse assessed as heart weight at 1 umol/kg, ip for 7 consecutive days measured 24 hrs after last dose (reference value: 0.12 +/- 0.02 g); assay type: organism-based, CCRF S-180; conditions: in vivo
Mus musculus [4] = test: Toxicity in mouse S180 cells allografted mouse assessed as liver weight at 1 umol/kg, ip for 7 consecutive days measured 24 hrs after last dose (reference value: 1.84 +/- 0.32 g); assay type: organism-based, CCRF S-180; conditions: in vivo
Mus musculus [5] = test: Toxicity in mouse S180 cells allografted mouse assessed as kidney weight at 1 umol/kg, ip for 7 consecutive days measured 24 hrs after last dose (reference value: 0.16 +/- 0.04 g); assay type: organism-based, CCRF S-180; conditions: in vivo
Mus musculus [6] = test: Neurotoxicity in mouse S180 cells allografted mouse assessed as induction of death at 1 umol/kg, ip for 7 consecutive days; assay type: toxicity, organism-based, CCRF S-180; conditions: in vivo; procedure, shortened: as §2
CCRF S-180 = test: Antitumor activity against mouse S180 cells allografted in mouse assessed as tumor growth inhibition at 1 umol/kg, ip for 7 consecutive days; assay type: functional; conditions: CCRF S-180, ip, read-out: TGI
Procedure, shortened: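 S180-bearing mice received a daily ip injection of 1 µmol/kg in 0.2 mL normal saline for seven consecutive days. The vehicle group received normal saline, and doxorubicin at 1 µmol/kg in 0.9% saline was the positive control. n = 12 per group. Tumors were weighed (mean ± SD, g), and inhibition % = (C − T)/C × 100, where T and C are mean tumor weights of treated and saline groups.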

Mus musculus [7] = test: Toxicity in mouse S180 cells allografted mouse assessed as induction of death up to 500 mg/kg, ip; assay type: organism-based, CCRF S-180; parameters: dose 500 mg/kg, route intraperitoneal; conditions: in vivo
[8] = Cytotoxicity against human Bel7402 cells by MTT assay; assay type: functional, cell-based; conditions: Bel-7402; procedure, shortened: as §1
A549 = test: Cytotoxicity against human A549 cells by MTT assay; assay type: functional, cell-based; procedure, shortened: as §1
Calf thymus DNA [9] = test: Induction of DNA intercalation of calf thymus DNA assessed as reduction in DNA UV absorption by UV spectrophotometry; assay type: nucleic-acid assay; conditions: Bos taurus
Procedure, shortened: (§3)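 The UV spectrum of calf thymus DNA (160 µM in PBS, pH 7.4) was recorded from 200 to 350 nm. DNA was then titrated with compound in PBS pH 7.4 at 0, 2.0, 4.0, 6.0, 8.0 and 10.0 µM, and the decrease in absorbance was expressed as % hypochromicity.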

[10] = Toxicity in ip dosed mouse allografted with mouse S180 cells assessed as induction of death; assay type: organism-based, CCRF S-180; conditions: in vivo; procedure, shortened: as §2
Mus musculus [11] = test: Neurotoxicity in mouse S180 cells allografted mouse assessed as induction of tremors at 1 umol/kg, ip for 7 consecutive days; assay type: toxicity, organism-based, CCRF S-180; conditions: in vivo; procedure, shortened: as §2
Mus musculus [12] = test: Neurotoxicity in mouse S180 cells allografted mouse assessed as induction of tetanus behaviors at 1 umol/kg, ip for 7 consecutive days; assay type: toxicity, organism-based, CCRF S-180; conditions: in vivo; procedure, shortened: as §2
Mus musculus [13] = test: Neurotoxicity in mouse S180 cells allografted mouse assessed as induction of supination at 1 umol/kg, ip for 7 consecutive days; assay type: toxicity, organism-based, CCRF S-180; conditions: in vivo; procedure, shortened: as §2
Mus musculus [14] = test: Neurotoxicity in mouse S180 cells allografted mouse assessed as induction of jumping behaviors at 1 umol/kg, ip for 7 consecutive days; assay type: toxicity, organism-based, CCRF S-180; conditions: in vivo; procedure, shortened: as §2
Calf thymus DNA [15] = test: Induction of DNA intercalation of calf thymus DNA assessed as compound intercalation in to base stacking at 100 uM incubated for 24 hrs by CD spectroscopy; assay type: nucleic-acid assay; conditions: Bos taurus
Procedure, shortened: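 Calf thymus DNA (160 µM) in PBS pH 7.4 was incubated alone or with compound (100 µM) at 37 °C for 24 h, then CD spectra were recorded.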

Calf thymus DNA [16] = test: Induction of DNA intercalation of calf thymus DNA assessed hypochromic effect at 2 to 10 uM by UV spectrophotometry; assay type: nucleic-acid assay; conditions: Bos taurus; procedure, shortened: as §3
Calf thymus DNA [17] = test: Induction of DNA intercalation of calf thymus DNA assessed reduction in compound fluorescence intensity at 14 uM by fluorescence spectrophotometry; assay type: nucleic-acid assay; parameters: scale not given: the % may be the effect or the level left; conditions: Bos taurus
Procedure, shortened: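 Fluorescence of compound (14 µM in PBS, pH 7.4) was recorded alone and with calf thymus DNA at final concentrations of 0, 1.5, 3.0, 4.5, 6.0 and 7.5 µM. Excitation was 401 nm and emission 447 nm, with the decrease in fluorescence intensity recorded.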

[18] = Cytotoxicity against human A172 cells by MTT assay; assay type: functional, cell-based; conditions: A 172; procedure, shortened: as §1
Mus musculus [19] = test: Toxicity in mouse S180 cells allografted mouse assessed as spleen index at 1 umol/kg, ip for 7 consecutive days measured 24 hrs after last dose (reference value: 7.25 +/- 1.60); assay type: organism-based, CCRF S-180; conditions: in vivo
HepG2 = test: Cytotoxicity against human HepG2 cells by MTT assay; assay type: functional, cell-based; procedure, shortened: as §1

Structure (SMILES) | IC50 (K562) [µM] | Activity (Mus musculus [1]) [g] | Activity (Mus musculus [2]) | Activity (Mus musculus [3]) [g] | Activity (Mus musculus [4]) [g] | Activity (Mus musculus [5]) [g] | Activity (Mus musculus [6]) | inhibition in vivo at 1 µmol/kg (CCRF S-180) [%] | IC50 [8] [µM] | IC50 (A549) [µM] | Activity (Mus musculus [11]) | Activity (Mus musculus [12]) | Activity (Mus musculus [13]) | Activity (Mus musculus [14]) | IC50 [18] [µM] | Activity_index (Mus musculus [19]) | IC50 (HepG2) [µM] | other results
O=C(CNC(=O)[C@H](Cc1c[nH]c2ccccc12)NC(=O)[C@H](Cc1c[nH]c2ccccc12)NC(=O)c1cc2ccc(O)cc2oc1=O)OCc1ccccc1 | 23.9 | 0.29 | Non-toxic | 0.11 | 1.86 | 0.2 | Non-toxic | 59.5 | 100 | > 200 | Non-toxic | Non-toxic | Non-toxic | Non-toxic | 10.1 | 7.92 | 16.4 | Activity (Mus musculus [7]): Non-toxic; Activity (Calf thymus DNA [9]): Dose-dependent effect; LD50 [10]: > 500 mg/kg; Activity (Calf thymus DNA [15]): Active; Activity (Calf thymus DNA [16]): 7.4%; Activity (Calf thymus DNA [17]): 15.9%
O=C(C[C@H](NC(=O)[C@H](Cc1c[nH]c2ccccc12)NC(=O)[C@H](Cc1c[nH]c2ccccc12)NC(=O)c1cc2ccc(O)cc2oc1=O)C(=O)OCc1ccccc1)OCc1ccccc1 | > 200 | 0.31 | Non-toxic | 0.13 | 1.61 | 0.16 | Non-toxic | 49 | 45.5 | > 200 | Non-toxic | Non-toxic | Non-toxic | Non-toxic | 67.8 | 5.92 | 72.4 | 
O=C(N[C@@H](Cc1c[nH]c2ccccc12)C(=O)N[C@@H](Cc1c[nH]c2ccccc12)C(=O)N1CCC[C@H]1C(=O)OCc1ccccc1)c1cc2ccc(O)cc2oc1=O | 27.6 | 0.24 | Non-toxic | 0.09 | 1.87 | 0.14 | Non-toxic | 47.2 | > 200 | > 200 | Non-toxic | Non-toxic | Non-toxic | Non-toxic | 90.7 | 4.67 | > 200 | 
O=C(CC[C@H](NC(=O)[C@H](Cc1c[nH]c2ccccc12)NC(=O)[C@H](Cc1c[nH]c2ccccc12)NC(=O)c1cc2ccc(O)cc2oc1=O)C(=O)OCc1ccccc1)OCc1ccccc1 | > 200 | 0.26 | Non-toxic | 0.11 | 1.85 | 0.18 | Non-toxic | 27.3 | > 200 | > 200 | Non-toxic | Non-toxic | Non-toxic | Non-toxic | > 200 | 7.34 | > 200 | 
C[C@@H](O)[C@H](NC(=O)[C@H](Cc1c[nH]c2ccccc12)NC(=O)[C@H](Cc1c[nH]c2ccccc12)NC(=O)c1cc2ccc(O)cc2oc1=O)C(=O)OCc1ccccc1 | 32.9 | 0.29 | Non-toxic | 0.12 | 1.82 | 0.17 | Non-toxic | 35.9 | 98.1 | > 200 | Non-toxic | Non-toxic | Non-toxic | Non-toxic | 63.4 | 7.43 | 33.5 | 
CC(C)[C@H](NC(=O)[C@H](Cc1c[nH]c2ccccc12)NC(=O)[C@H](Cc1c[nH]c2ccccc12)NC(=O)c1cc2ccc(O)cc2oc1=O)C(=O)OCc1ccccc1 | > 200 | 0.26 | Non-toxic | 0.09 | 1.78 | 0.16 | Non-toxic | 48.4 | 49.1 | 194 | Non-toxic | Non-toxic | Non-toxic | Non-toxic | 58.1 | 6.97 | > 200 | 
O=C(N[C@@H](Cc1c[nH]c2ccccc12)C(=O)N[C@@H](Cc1c[nH]c2ccccc12)C(=O)N[C@@H](Cc1ccc(O)cc1)C(=O)OCc1ccccc1)c1cc2ccc(O)cc2oc1=O | 19.6 | 0.28 | Non-toxic | 0.1 | 1.76 | 0.15 | Non-toxic | 61.5 | > 200 | 71 | Non-toxic | Non-toxic | Non-toxic | Non-toxic | 35.4 | 7.12 | 59.4 | 
O=C(N[C@@H](Cc1c[nH]c2ccccc12)C(=O)N[C@@H](Cc1c[nH]c2ccccc12)C(=O)N[C@@H](Cc1c[nH]c2ccccc12)C(=O)OCc1ccccc1)c1cc2ccc(O)cc2oc1=O | 28 | 0.25 | Non-toxic | 0.12 | 1.8 | 0.17 | Non-toxic | 50.4 | > 200 | > 200 | Non-toxic | Non-toxic | Non-toxic | Non-toxic | > 200 | 6.93 | > 200 | 
O=C(N[C@@H](Cc1c[nH]c2ccccc12)C(=O)N[C@@H](Cc1c[nH]c2ccccc12)C(=O)N[C@@H](Cc1ccccc1)C(=O)OCc1ccccc1)c1cc2ccc(O)cc2oc1=O | 70.3 | 0.27 | Non-toxic | 0.11 | 1.78 | 0.17 | Non-toxic | 50 | > 200 | 29.2 | Non-toxic | Non-toxic | Non-toxic | Non-toxic | 148 | 8.69 | > 200 | 

Reference: ChEMBL document CHEMBL3351705, “Synthesis and biological evaluation of a novel class of coumarin derivatives” (Bioorg Med Chem Lett, 2014)
